Experimental data as given in ChEMBL document CHEMBL1649383, “Mode of action of epoxyphomalins A and B and characterization of related metabolites from the marine-derived fungus Paraconiothyrium sp” (J Nat Prod, 2010).
pIC50: −log10 of the molar value. In brackets after ≈: the same amount, converted by molar mass.

Columns and labels:
[1] = Cytotoxicity against human CNXF 498NL cells at 0.01 ug/ml relative to control; format: functional
[2] = Cytotoxicity against human BXF 1218L cells at 0.01 ug/ml relative to control; format: functional
[3] = Cytotoxicity against human BXF 1218L cells; format: functional, cell-based
Outline: (§1)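 Monolayer cell survival and proliferation assay, run within a panel of 36 human tumor cell lines; IC50 determined per cell line.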

[4] = Cytotoxicity against human CNXF 498NL cells; format: functional, cell-based; outline: as §1
SF-268 [5] = assay: Cytotoxicity against human SF268 cells; format: functional, cell-based
Outline: (§2)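 Monolayer cell survival and proliferation assay run across a panel of 36 human tumor cell lines, with IC50 determined from the resulting growth data.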

HCT-116 [6] = assay: Cytotoxicity against human HCT116 cells; format: functional, cell-based; outline: as §1
HT-29 [7] = assay: Cytotoxicity against human HT-29 cells; format: functional, cell-based; outline: as §1
[8] = Cytotoxicity against human LXFL 1121L cells; format: functional, cell-based
Outline: (§3)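 Monolayer cell survival and proliferation assay run across a panel of 36 human tumour cell lines; IC50 values determined.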

[9] = Cytotoxicity against human LXFL 529L cells; format: functional, cell-based; outline: as §3
[10] = Cytotoxicity against human OVXF 1619L cells; format: functional, cell-based; outline: as §2
LNCaP [11] = assay: Cytotoxicity against human LNCAP cells; format: functional, cell-based; outline: as §3
SF-268 [12] = assay: Cytotoxicity against human SF268 cells at 0.001 ug/ml relative to control; format: functional
HCT-116 [13] = assay: Cytotoxicity against human HCT116 cells at 0.001 ug/ml relative to control; format: functional
[14] = Cytotoxicity against human LXFA 289L cells at 0.001 ug/ml relative to control; format: functional
[15] = Cytotoxicity against human MEXF 462NL cells at 0.001 ug/ml relative to control; format: functional
CWR22R [16] = assay: Cytotoxicity against human 22Rv1 cells at 0.001 ug/ml relative to control; format: functional
DU-145 [17] = assay: Cytotoxicity against human DU145 cells at 0.001 ug/ml relative to control; format: functional
[18] = Cytotoxicity against human PC3M cells at 0.001 ug/ml relative to control; format: functional, PC-3M
HT-29 [19] = assay: Cytotoxicity against human HT-29 cells at 0.01 ug/ml relative to control; format: functional
[20] = Cytotoxicity against human LXFA 629L cells at 0.01 ug/ml relative to control; format: functional
[21] = Cytotoxicity against human MEXF 520L cells at 0.01 ug/ml relative to control; format: functional
[22] = Cytotoxicity against human OVXF 1619L cells at 0.01 ug/ml relative to control; format: functional
LNCaP [23] = assay: Cytotoxicity against human LNCAP cells at 0.01 ug/ml relative to control; format: functional
[24] = Cytotoxicity against human PC3M cells at 0.01 ug/ml relative to control; format: functional, PC-3M
[25] = Cytotoxicity against human RXF 1781L cells at 0.01 ug/ml relative to control; format: functional
[26] = Cytotoxicity against human UXF 1138L cells at 0.01 ug/ml relative to control; format: functional
[27] = Cytotoxicity against human MEXF 462NL cells at 0.1 ug/ml relative to control; format: functional
[28] = Cytotoxicity against human MEXF 520L cells at 0.1 ug/ml relative to control; format: functional
[29] = Cytotoxicity against human OVXF 1619L cells at 0.1 ug/ml relative to control; format: functional
[30] = Cytotoxicity against human OVXF 899L cells at 0.1 ug/ml relative to control; format: functional
OVCAR-3 = assay: Cytotoxicity against human OVCAR3 cells at 0.1 ug/ml relative to control; format: functional
[31] = Cytotoxicity against human PAXF 1657L cells at 0.1 ug/ml relative to control; format: functional
PANC-1 [32] = assay: Cytotoxicity against human PANC1 cells at 0.1 ug/ml relative to control; format: functional
[33] = Cytotoxicity against human PXF 1752L cells at 0.1 ug/ml relative to control; format: functional
[34] = Cytotoxicity against human RXF 393NL cells at 0.1 ug/ml relative to control; format: functional
[35] = Cytotoxicity against human RXF 944L cells at 0.1 ug/ml relative to control; format: functional
[36] = Cytotoxicity against human BXF 1218L cells at 1 ug/ml relative to control; format: functional
[37] = Cytotoxicity against human CNXF 498NL cells at 1 ug/ml relative to control; format: functional
HCT-116 [38] = assay: Cytotoxicity against human HCT116 cells at 1 ug/ml relative to control; format: functional
[39] = Cytotoxicity against human LXFL 529L cells at 1 ug/ml relative to control; format: functional
[40] = Cytotoxicity against human MEXF 394NL cells at 1 ug/ml relative to control; format: functional
PANC-1 [41] = assay: Cytotoxicity against human PANC1 cells at 1 ug/ml relative to control; format: functional
CWR22R [42] = assay: Cytotoxicity against human 22Rv1 cells at 1 ug/ml relative to control; format: functional
[43] = Cytotoxicity against human PC3M cells at 1 ug/ml relative to control; format: functional, PC-3M
[44] = Cytotoxicity against human RXF 1781L cells at 1 ug/ml relative to control; format: functional
[45] = Cytotoxicity against human RXF 486L cells at 1 ug/ml relative to control; format: functional
[46] = Cytotoxicity against human RXF 944L cells at 1 ug/ml relative to control; format: functional
[47] = Cytotoxicity against human GXF251L cells at 10 ug/ml relative to control; format: functional
[48] = Cytotoxicity against human MAXF 401NL cells at 10 ug/ml relative to control; format: functional
[49] = Cytotoxicity against human OVXF 899L cells at 10 ug/ml relative to control; format: functional
[50] = Cytotoxicity against human PAXF 1657L cells at 10 ug/ml relative to control; format: functional
CWR22R [51] = assay: Cytotoxicity against human 22Rv1 cells at 10 ug/ml relative to control; format: functional
DU-145 [52] = assay: Cytotoxicity against human DU145 cells at 10 ug/ml relative to control; format: functional
[53] = Cytotoxicity against human RXF 1781L cells at 10 ug/ml relative to control; format: functional
[54] = Cytotoxicity against human RXF 944L cells at 10 ug/ml relative to control; format: functional
[55] = Cytotoxicity against human UXF 1138L cells at 10 ug/ml relative to control; format: functional

## C=C1[C@@H](O)[C@H]2O[C@@]2(C[C@H]2C(C)=CC[C@H]3C(C)(C)CCC[C@]23C)[C@@H](O)[C@H]1O [EPOXYPHOLAMIN D]
[1]
  Activity: 91%
[2]
  Activity: 94%
[3]
  pIC50: 5.84
  IC70: 0.969 µg/mL (≈ 2.67 µM)
  IC90: > 10 µg/mL
[4]
  pIC50: 5.46
  IC70: 3.09 µg/mL (≈ 8.53 µM)
  IC90: 7.63 µg/mL (≈ 21 µM)
SF-268 [5]
  pIC50: 4.98
  IC70: 5.62 µg/mL (≈ 15.5 µM)
  IC90: 8.36 µg/mL (≈ 23.1 µM)
HCT-116 [6]
  pIC50: 5.11
  IC70: 4.86 µg/mL (≈ 13.4 µM)
  IC90: 8.47 µg/mL (≈ 23.4 µM)
HT-29 [7]
  pIC50: 4.97
  IC70: 5.73 µg/mL (≈ 15.8 µM)
  IC90: 8.41 µg/mL (≈ 23.2 µM)
[8]
  pIC50: 5.05
  IC70: 5.35 µg/mL (≈ 14.8 µM)
  IC90: 8.82 µg/mL (≈ 24.3 µM)
[9]
  pIC50: 5.07
  IC70: 5.95 µg/mL (≈ 16.4 µM)
  IC90: 11.4 µg/mL (≈ 31.4 µM)
[10]
  pIC50: 4.99
  IC70: 6.09 µg/mL (≈ 16.8 µM)
  IC90: 10 µg/mL (≈ 27.6 µM)
LNCaP [11]
  pIC50: 4.77
  IC70: 9.38 µg/mL (≈ 25.9 µM)
  IC90: 14.3 µg/mL (≈ 39.5 µM)
SF-268 [12]
  Activity: 106%
HCT-116 [13]
  Activity: 88%
[14]
  Activity: 98%
[15]
  Activity: 133%
CWR22R [16]
  Activity: 92%
DU-145 [17]
  Activity: 91%
[18]
  Activity: 120%
HT-29 [19]
  Activity: 113%
[20]
  Activity: 87%
[21]
  Activity: 96%
[22]
  Activity: 106%
LNCaP [23]
  Activity: 111%
[24]
  Activity: 101%
[25]
  Activity: 95%
[26]
  Activity: 107%
[27]
  Activity: 167%
[28]
  Activity: 92%
[29]
  Activity: 81%
[30]
  Activity: 97%
OVCAR-3
  Activity: 91%
[31]
  Activity: 92%
PANC-1 [32]
  Activity: 97%
[33]
  Activity: 95%
[34]
  Activity: 134%
[35]
  Activity: 95%
[36]
  Activity: 29%
[37]
  Activity: 55%
HCT-116 [38]
  Activity: 87%
[39]
  Activity: 85%
[40]
  Activity: 78%
PANC-1 [41]
  Activity: 68%
CWR22R [42]
  Activity: 48%
[43]
  Activity: 18%
[44]
  Activity: 100%
[45]
  Activity: 82%
[46]
  Activity: 102%
[47]
  Activity: 16%
[48]
  Activity: 12%
[49]
  Activity: 12%
[50]
  Activity: 9%
CWR22R [51]
  Activity: 11%
DU-145 [52]
  Activity: 12%
[53]
  Activity: 21%
[54]
  Activity: 14%
[55]
  Activity: 9%
